# Rows were chosen to be rich in hits. Some 1.9% of all compounds tested hit in one or more screens of this group.
# Arrestin-AP2 inh = inhibitors of human beta-arrestin and AP2 interaction; FITC-arrestin peptide / GST-AP2 beads, flow cytometry; AP2 beta2 appendage carries R879A mutation; inhibition, % at 10 µM; actives 0.31% (n = 340,000); AID 504490;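 active = inhibition above a set limit, near 3 SD of compounds lacking own fluorescence, cut at about 54% in these data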;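 also: plate controls were DMSO wells for no effect and 5 µM unlabelled arrestin peptide for full effect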
#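 System: GST-tagged AP2 beta2-adaptin appendage (R879A) on 4 µm glutathione beads / Reagent: FITC-arrestin peptide, 50 nM / Detection: HyperCyt-sampled flow cytometry, FL1 channel, ex 488/em 535 nm / Timing: 12 min plus 1 h, RT / Buffer or medium: PBS plus Tween 20 (0.05%) and BSA (0.1%)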
# PLC-gamma1 inh = inhibitors of human phospholipase C gamma1. P19174. purified PLC-gamma1, fluorogenic substrate, fluorescence. inhibition, % at 12.2 µM. actives 0.84% (n = 370,000). AID 720700; in the data active = inhibition above about 9.5%
# Target sequence (P19174 whole entry, looked up): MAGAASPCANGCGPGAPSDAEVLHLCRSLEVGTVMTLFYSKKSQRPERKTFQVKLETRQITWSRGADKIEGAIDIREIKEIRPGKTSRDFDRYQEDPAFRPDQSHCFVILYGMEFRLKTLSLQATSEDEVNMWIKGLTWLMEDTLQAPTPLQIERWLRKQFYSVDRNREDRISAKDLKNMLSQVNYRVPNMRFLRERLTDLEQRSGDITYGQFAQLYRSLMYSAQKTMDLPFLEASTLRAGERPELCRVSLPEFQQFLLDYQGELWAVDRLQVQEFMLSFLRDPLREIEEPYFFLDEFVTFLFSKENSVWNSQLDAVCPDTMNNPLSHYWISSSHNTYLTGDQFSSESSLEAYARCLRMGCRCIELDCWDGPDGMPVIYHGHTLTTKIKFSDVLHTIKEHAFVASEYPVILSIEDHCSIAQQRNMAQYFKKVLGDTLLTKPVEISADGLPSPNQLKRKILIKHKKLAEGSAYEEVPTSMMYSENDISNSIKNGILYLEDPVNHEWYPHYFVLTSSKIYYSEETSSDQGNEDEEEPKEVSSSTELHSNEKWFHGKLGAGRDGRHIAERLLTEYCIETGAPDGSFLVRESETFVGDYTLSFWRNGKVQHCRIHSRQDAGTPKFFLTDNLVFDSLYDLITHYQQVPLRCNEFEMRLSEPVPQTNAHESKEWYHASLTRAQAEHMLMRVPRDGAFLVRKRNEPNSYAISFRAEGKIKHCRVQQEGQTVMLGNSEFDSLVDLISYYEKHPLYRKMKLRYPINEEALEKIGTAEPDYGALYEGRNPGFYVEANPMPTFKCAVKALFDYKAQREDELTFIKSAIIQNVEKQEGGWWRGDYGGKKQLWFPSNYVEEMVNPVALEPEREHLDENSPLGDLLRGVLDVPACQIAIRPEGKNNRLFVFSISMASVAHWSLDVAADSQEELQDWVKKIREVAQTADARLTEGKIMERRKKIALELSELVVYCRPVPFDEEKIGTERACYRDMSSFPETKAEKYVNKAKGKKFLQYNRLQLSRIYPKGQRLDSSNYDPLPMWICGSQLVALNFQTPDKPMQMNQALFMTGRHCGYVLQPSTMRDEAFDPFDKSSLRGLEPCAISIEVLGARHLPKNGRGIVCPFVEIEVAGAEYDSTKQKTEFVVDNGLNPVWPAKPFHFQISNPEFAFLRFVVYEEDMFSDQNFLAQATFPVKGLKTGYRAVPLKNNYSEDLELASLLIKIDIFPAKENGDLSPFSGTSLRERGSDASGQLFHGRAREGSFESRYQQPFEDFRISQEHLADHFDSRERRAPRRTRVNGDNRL
# PLC-beta3 inh = blocks human PLC-beta3 enzyme activity | Q01970 | Purified PLC-beta3, fluorogenic substrate, fluorescence | inhibition, % at 12.2 µM | actives 0.18% (n = 370,000); in the data active = inhibition above about 11%;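 also: 0% = median of compound wells on plate and 100% = full blocker control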
# proCasp7 act = counter-screen for procaspase-3 activators: activators of human procaspase-7 | P55210 | recombinant procaspase-7, Ac-DEVD-pNA absorbance 405 nm; D23A/D198A/D206A triple mutant, cannot self-cleave; scale: DMSO 0, 5 µM enzyme 100 | activation, % at 8.5 µM | actives 0.093% (n = 330,000) | AID 463210;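 active = percent activation above the screen-wide mean plus 3 SD, cut at about 25% in these data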
#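 Replicates: singlicate. Assay system: Procaspase-7 triple mutant (PC-7 D3A). Signal: 405 nm absorbance of p-nitroaniline. Times: 1 h preincubation, 2 h reaction. Buffer or medium: Zinc-free HEPES pH 7.4 with 300 mM NaCl, 0.01% Triton X-100. Also added: DEVD-pNA substrate. Benchmarks: DMSO wells as 0%, DMSO with 5 µM added PC-7 as 100%.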
# HGIII-sPLA2 inh = Inhibits HGIII-sPLA2 liposome hydrolysis, primary screen; Q9NZ20; QFRET BODIPY PC-A2 liposome hydrolysis, fluorescence; inhibition, % at 12.2 µM; actives 0.56% (n = 370,000);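 active = inhibition above mean plus 3 SD of compounds lying within the high and low control bounds, cut at about 19% in these data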;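 also: 0% = median of test compound wells and 100% = no enzyme DMSO wells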
# procasp3 activ = procaspase-3 (human) activation. AID 463141. actives 0.11% (n = 330,000). P42574. recombinant procaspase-3 D3A, Ac-DEVD-pNA absorbance 405 nm. activation, % at 8.5 µM;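 active = activation above the mean of all tested compounds plus 3 SD, cut at about 21% in these data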;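 also: 0% = DMSO alone and 100% = DMSO wells spiked with extra 5 µM PC-3 D3A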
#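 assay system = Procaspase-3 D3A mutant | signal = absorbance at 405 nm, 0 and 120 min | times = 1 h preincubation plus 2 h reaction at 25 °C | repeats = single replicate | read-out = % activation between DMSO and enzyme-spiked controls | medium = Zinc-free HEPES saline buffer with Triton X-100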
# hGIII sPLA2 conf = human GIII-sPLA2 inhibition, confirmation. shares compounds with HGIII-sPLA2 inh. recombinant hGIII-sPLA2, BODIPY PC-A2 QFRET fluorescence. inhibition, % at 12.2 µM. actives 34% (n = 2,000);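 active = mean inhibition across triplicates above the hit cutoff set in the earlier primary screen, cut at about 19% in these data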;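 also: 0% = enzyme with DMSO and 100% = DMSO wells lacking enzyme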
# 535nm interf = 535nm fluorescence interference, HGIII-sPLA2 counter-screen; BODIPY FL product fluorescence interference, QFRET; shares compounds with HGIII-sPLA2 inh; actives 8.5% (n = 2,000); AID 743282; inhibition, % at 12.2 µM;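 active = average inhibition above the solvent-only control mean plus 3 SD, cut at about 6% in these data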;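 also: 0% = DMSO with substrate plus product and 100% = DMSO with substrate alone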
# BODIPY interf DR = counter-screen for HGIII-sPLA2 inhibitors: 535nm fluorescence interference, dose response | 240 tested, under 10 active | IC50, µM | BODIPY FL product fluorescence interference, cell-free | shares compounds with HGIII-sPLA2 inh;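 active = IC50 at or below 10 µM; inactive = IC50 above 10 µM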
# * hit, by the source's call; · = not tested or not shown.
SMILES,Arrestin-AP2 inh,PLC-gamma1 inh,PLC-beta3 inh,proCasp7 act,HGIII-sPLA2 inh,procasp3 activ,hGIII sPLA2 conf,535nm interf,others
CC(C)n1nnnc1C1c2ccccc2OCC(=O)N1Cc1cccc(C(F)(F)F)c1 (stereo not given),·,-1.4,-1.1,·,2.8,·,·,·,
COc1cccc(C(=O)NNC(=O)c2ccccc2)c1,-4.4,1.5,-4.5,·,2.7,·,·,·,
COC(=O)C1=C(C)N(Cc2ccccc2C(F)(F)F)C(=NCc2ccc(C(F)(F)F)cc2)NC1c1ccc(Cl)cc1 (stereo not given),·,-0.2,1.6,·,8.3,·,·,·,
CCN(CC)c1ccc(/C=C/c2cc(-c3ccccc3)c3ccccc3n2)cc1,-33.3,-307.1,-456.3,-86.8,25.4*,-69.9,-21.8,4.7,
O=C(COC(=O)c1ncc(Cl)c(Cl)c1Cl)Nc1cccnc1Cl,-4.7,5.7,-8.8,-2.3,20.2*,9.6,-5.4,-3.3,
COc1ccc(C2CCC3(CCC(=O)N3CCOC(=O)NCc3ccc(Cl)cc3)CC2)cc1 (stereo not given),·,0.6,-2.1,·,-15.5,·,·,·,
COC(=O)C1=NN(c2cccc(C)c2)C2C(=O)N(c3ccccc3OC)C(=O)C12 (stereo not given),2.6,-333.8,-335.5,18.3,20.2*,18.0,-2.4,-2.1,
CC1(C)CC(CCN)(Cc2ccccc2Cl)CCO1 (stereo not given),-5.7,2.2,-2.4,2.0,19.7*,-2.3,10.5,-11.6,
COc1ccc(/C=C/C(=O)c2ccc3c(c2)OCCO3)cc1[N+](=O)[O-],0.1,1.9,3.3,-3.1,0.0,-4.9,·,·,
CCCCn1c(C23CC4CC(CC(C4)C2)C3)n[nH]c1=S,-2.0,3.8,-8.2,-29.1,25.1*,-16.0,43.9*,3.6,BODIPY interf DR=>122
S=C1NCN(C2CCCCC2)CN1CCc1ccccc1,18.2,-1.5,-2.5,3.8,21.5*,-0.1,20.5*,-9.0,
CCn1c(COc2ccc(C)cc2)nnc1SCC(=O)c1ccc(-c2ccccc2)cc1,·,0.9,1.6,·,-26.0,·,·,·,
CC(C)(C)C(=O)NC(=S)Nc1ccc(C(F)(F)F)cc1,-13.5,0.7,-4.6,-1.5,21.0*,-0.2,18.5,-3.8,
CC(C)CN1C(=O)C[C@]2(C(=O)N(C)c3ccc(NS(=O)(=O)c4ccc(F)cc4)cc32)C1c1ccccc1 (stereo not given in full),·,-1.4,-0.9,·,-11.5,·,·,·,
Cc1cc(C(=O)NNC(=S)Nc2ccccc2)nn1C,6.0,-3.0,-0.3,-1.4,28.6*,-4.8,23.1*,-0.4,
C=CCOC(=O)N1CCN(C(=O)c2ccc3c(c2)nc(C)n3C2CCCC2)CC1,·,3.5,-0.5,·,12.7,·,·,·,
Cc1ccc2c(c1)c1c3n2CCN(CC#N)C3CCC1 (stereo not given),-12.2,-8.3,-12.2,-1.4,21.6*,-2.9,10.8,-5.2,
CCCCOc1ccc(C(=O)n2ccc3ccc(-c4ccc5ccn(Cc6ccc(OC)cc6)c5c4)cc32)cc1,·,-33.1,-46.9,·,10.5,·,·,·,
O=C(NC(=S)N1CCCC1)c1cccc([N+](=O)[O-])c1,-12.3,1.8,-2.9,-4.5,0.9,-4.3,·,·,
COC(=O)C[C@H]1CC[C@H]2[C@H](COc3ccc(NC(=O)Cc4cccs4)cc3C(=O)N2C)O1,·,4.9,5.5,·,1.5,·,·,·,
Cc1cc(Cl)ccc1OCC(=O)N1CC(C)CC(C)C1 (stereo not given),11.5,0.5,2.6,4.5,-2.2,-2.1,·,·,
COc1ccc(OC)c(N=Cc2c(O)c3ccccc3oc2=O)c1,29.4,-9.1,-20.0,9.2,-5.8,13.9,·,·,
COc1ccc(C2CC(=O)Nc3cc(OC)c(OC)cc32)cc1 (stereo not given),·,4.4,1.5,·,20.9*,·,1.3,-4.1,
CCS(=O)(=O)Nc1ccc2c(c1)C(=O)N(C)[C@@H]1CC[C@H](CC(=O)N3CCCCC3)O[C@H]1CO2,·,5.7,2.8,·,10.7,·,·,·,
COc1ccc(Cc2noc(-c3ccc([N+](=O)[O-])cc3)n2)cc1OC,14.7,1.5,-9.0,2.3,21.4*,-14.6,0.9,-7.4,
SMILES,Arrestin-AP2 inh,PLC-gamma1 inh,PLC-beta3 inh,proCasp7 act,HGIII-sPLA2 inh,procasp3 activ,hGIII sPLA2 conf,535nm interf,others
CN(C)c1ccc(/C=N/NC(=O)CNC(=O)c2ccncc2)cc1,-0.4,-8.8,-17.2,5.5,2.7,0.3,·,·,
CCn1c(-c2csc(C(C)C)c2)n[nH]c1=S,10.6,2.9,5.8,-27.1,21.6*,-18.9,29.2*,1.8,BODIPY interf DR=>122
O=C(NC(=S)Nc1ccc(CN2CCOCC2)cc1)c1cccc([N+](=O)[O-])c1,5.5,0.8,-4.1,-24.3,19.3*,1.1,3.3,-5.7,
COc1ccc(-c2c(C#N)c(SCC(N)=O)nc3c2CCCC3)cc1,22.2,-3.9,1.4,-9.0,19.8*,12.9,19.6*,-6.8,
COc1ccc(N2CCN(C(=S)NC(=O)c3cccs3)CC2)c([N+](=O)[O-])c1,4.9,-1.9,-12.1,-10.6,26.3*,2.6,27.5*,2.2,
C[C@H]1[C@@H](c2ccccc2)OC(O)([C@H](Cc2ccccc2)NC(=O)OC(C)(C)C)CN1C (stereo not given in full),·,0.9,7.4,·,-4.9,·,·,·,
O=C(NCCCc1ccccc1)C1CCN(c2nc(-c3ccc(Br)cc3)cs2)CC1,·,-1.8,0.4,·,6.5,·,·,·,
C=CCOc1ccc(/C(O)=C2/C(=O)C(=O)N(CCCN3CCOCC3)C2c2ccc(OC)cc2)cc1 (stereo not given),2.0,-2.2,-2.3,-40.7,-3.8,-11.1,·,·,
CCN(CC)c1ccc(/C=N/NC(=S)NCc2ccccc2)c(O)c1,20.6,-63.9,-82.9,-17.0,35.6*,7.0,25.4*,10.9*,
COCCCn1cc(CN2CC=CS2(=O)=O)nn1,·,2.5,-1.4,·,21.1*,·,-0.4,-5.8,
COc1ccccc1NC(=O)c1ccc(SCC(=O)NCc2ccccc2Cl)c([N+](=O)[O-])c1,10.9,2.8,1.5,-2.1,21.0*,-0.3,7.6,-2.2,
Cc1cc(N2CCN(C(=O)OC(C)(C)C)C[C@H]2C)ccc1Br,·,6.3,4.3,·,11.0,·,·,·,
Cc1ccc(NC(=O)CCN2CCN(CCO)CC2)cc1Br,12.4,6.2,-1.5,0.1,22.8*,-5.6,-5.5,-2.9,
Cc1cccc(NC(=O)n2ccc3ccc(-c4ccc5cc[nH]c5c4)cc32)c1,·,-141.8,-195.0,·,-10.5,·,·,·,
CCC(C)NC(=S)N(CCc1ccccc1)Cc1cc2cc(OC)c(OC)cc2[nH]c1=O (stereo not given),-1.6,-5.3,-14.1,-3.7,20.5*,-3.0,20.3*,-16.4,
O=C(Nc1ccn(CCCNCc2ccccn2)c(=O)n1)OCc1ccccc1,13.3,2.0,-0.5,·,21.5*,·,6.0,-15.8,
CCOc1ccc(Cl)cc1-c1cc(C(=O)NCc2ccccc2OC)[nH]n1,·,2.2,3.2,·,-9.8,·,·,·,
